pEC50, pIC50: −log10 of the molar value.
Key:
[1] = Inhibition of dephosphorylated glycogen phosphorylase
HepG2 [2] = assay: Increase in glucose consumption in insulin-resistant human HepG2 cells after 24 hrs; format: functional, cell-based; settings: HepG2, 24 h
Summary of the method: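 HepG2 grown in high-glucose DMEM with 10% FBS, then plated 24 h. Made insulin-resistant with 10^-7 M insulin for 36 h in serum-free, phenol red-free high-glucose DMEM. Washed, then exposed to test agents at several concentrations for 24 h. Medium glucose measured by kit. Consumption gain expressed as % over the insulin-resistant model group. EC50 derived.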

[3] = target: AMP-activated protein kinase, AMPK (Homo sapiens) (UniProt P54646+O43741+P54619+Q9UGJ0+Q9Y478+Q13131+Q9UGI9); assay: Induction of AMPK phosphorylation in human HepG2 cells after 2 hrs by Western blot analysis; format: cell-based
Summary of the method: (§1)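 HepG2 in 12-well plates exposed to increasing doses for 2 h. Lysed on ice in RIPA buffer (pH 7.2) with phosphatase and protease inhibitors. Run on 7.5% SDS-PAGE and blotted to PVDF. Blocked 1 h in 5% BSA, primary antibodies overnight at 4 °C, secondary 1 h at room temperature. Chemiluminescent detection. Means ± SE of 3 independent experiments.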

HepG2 [4] = assay: Induction of ACC phosphorylation in human HepG2 cells after 2 hrs by Western blot analysis; format: cell-based; summary of the method: as §1

Compound | pEC50 (HepG2 [2]) | also measured
O=c1cc(-c2ccc(O)c(O)c2)oc2c(O)c(O)cc(O)c12 [HYPOLAETIN] |  | pIC50 [1]: 4.80
O=c1c(O)c(-c2ccc(O)c(O)c2)oc2cc(O)c(O)c(O)c12 [QUERCETAGETIN] |  | pIC50 [1]: 5.01
O=C(/C=C/c1ccc(O)cc1)OC[C@H]1O[C@@H](Oc2c(-c3ccc(O)cc3)oc3cc(O)cc(O)c3c2=O)[C@H](O)[C@@H](O)[C@@H]1O [TILIROSIDE] | 6.81 | 
CCCCCCOc1ccc(/C=C/C(=O)COc2c(-c3ccc(O)cc3)oc3cc(O)cc(O)c3c2=O)cc1 | < 4.70 | 
O=C(/C=C/c1ccc(O)c(Cl)c1)COc1c(-c2ccc(O)cc2)oc2cc(O)cc(O)c2c1=O | 5.45 | 
O=c1cc(-c2ccc(O)c(O)c2)oc2cc(O)c(O)c(O)c12 [6-HYDROXYLUTEOLIN] |  | pIC50 [1]: 4.94
COc1ccc(/C=C/C(=O)COc2c(-c3ccc(O)cc3)oc3cc(O)cc(O)c3c2=O)cc1O | 5.29 | 
COc1cc(/C=C/C(=O)COc2c(-c3ccc(O)cc3)oc3cc(O)cc(O)c3c2=O)ccc1OCc1ccccc1 | < 4.70 | 
COc1cc(/C=C/C(=O)COc2c(-c3ccc(O)cc3)oc3cc(O)cc(O)c3c2=O)ccc1O | 5.21 | 
CCCCOc1ccc(/C=C/C(=O)COc2c(-c3ccc(O)cc3)oc3cc(O)cc(O)c3c2=O)cc1 | < 4.70 | 
CCCCCCCCOc1ccc(/C=C/C(=O)COc2c(-c3ccc(O)cc3)oc3cc(O)cc(O)c3c2=O)cc1 | < 4.70 | 
O=C(/C=C/c1ccc(Cl)c(Cl)c1)COc1c(-c2ccc(O)cc2)oc2cc(O)cc(O)c2c1=O | 5.59 | 
O=C(/C=C/c1ccc(OCc2ccccc2)cc1)COc1c(-c2ccc(O)cc2)oc2cc(O)cc(O)c2c1=O | 6.18 | 
CN(C)C(=N)NC(=N)N [METFORMIN] | 6.57 | 

Further lines, with some results ahead:

pEC50 (HepG2 [2]) | Compound | also measured
6.33 | O=C(/C=C/c1ccccc1)COc1c(-c2ccc(O)cc2)oc2cc(O)cc(O)c2c1=O | 
6.43 | O=C(/C=C/c1ccc(O)cc1)COc1c(-c2ccc(O)cc2)oc2cc(O)cc(O)c2c1=O | 
7.82 | CC(C)c1ccc(/C=C/C(=O)COc2c(-c3ccc(O)cc3)oc3cc(O)cc(O)c3c2=O)cc1 | 
6.17 | O=C(/C=C/c1ccc(F)cc1)COc1c(-c2ccc(O)cc2)oc2cc(O)cc(O)c2c1=O | 
8.00 | Cc1ccc(/C=C/C(=O)COc2c(-c3ccc(O)cc3)oc3cc(O)cc(O)c3c2=O)cc1 | 
6.83 | COc1ccc(/C=C/C(=O)COc2c(-c3ccc(O)cc3)oc3cc(O)cc(O)c3c2=O)cc1 | 
< 4.70 | CSc1ccc(/C=C/C(=O)COc2c(-c3ccc(O)cc3)oc3cc(O)cc(O)c3c2=O)cc1 | 
7.38 | CCOc1ccc(/C=C/C(=O)COc2c(-c3ccc(O)cc3)oc3cc(O)cc(O)c3c2=O)cc1 | 
< 4.70 | O=C(/C=C/c1ccc(C(F)(F)F)cc1)COc1c(-c2ccc(O)cc2)oc2cc(O)cc(O)c2c1=O | 
5.97 | O=C(/C=C/c1ccc(Cl)cc1)COc1c(-c2ccc(O)cc2)oc2cc(O)cc(O)c2c1=O | 
7.89 | CC(C)(C)c1ccc(/C=C/C(=O)COc2c(-c3ccc(O)cc3)oc3cc(O)cc(O)c3c2=O)cc1 | 
< 4.70 | COc1ccc(/C=C/C(=O)COc2c(-c3ccc(O)cc3)oc3cc(O)cc(O)c3c2=O)cc1Br | 
6.41 | O=C(/C=C/c1ccc(Br)cc1)COc1c(-c2ccc(O)cc2)oc2cc(O)cc(O)c2c1=O | 
8.52 | N#Cc1ccc(/C=C/C(=O)COc2c(-c3ccc(O)cc3)oc3cc(O)cc(O)c3c2=O)cc1 | Activity [3]: Dose-dependent effect; Activity (HepG2 [4]): Dose-dependent effect

Source: ChEMBL document CHEMBL1828618, “Synthesis and biological activity of novel tiliroside derivants” (Eur J Med Chem, 2011)
